Tests used:
[1] = Resistance index, ratio of IC50 for antiplasmodial activity against CQ-resistance Plasmodium falciparum W2 infected in A+ human blood to IC50 for antiplasmodial activity against CQ-susceptible Plasmodium falciparum 3D7 infected in A+ human blood; assay type: functional
Outline: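 Resistance index calculated as IC50 against W2 divided by IC50 against 3D7, using the in vitro antiplasmodial IC50s measured for each strain.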

Plasmodium falciparum [2] = experiment: Antiplasmodial activity against CQ-susceptible Plasmodium falciparum 3D7 infected in A+ human blood assessed as reduction in parasite growth measured after 72 hrs by HRP2 ELISA; assay type: functional, organism-based; details: 3D7, Blood
Outline: (§1)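 IC50s against P. falciparum chloroquine-susceptible 3D7 and chloroquine-resistant W2 strains, each tested separately. Values are the mean and standard deviation of 6 to 9 independent experiments.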

[3] = Selectivity index, ratio of IC50 for cytotoxicity against African green monkey Vero cells to IC50 for antiplasmodial activity against CQ-susceptible Plasmodium falciparum 3D7 infected in A+ human blood assessed as reduction in parasite growth measured after 72 hrs by HRP2 ELISA; assay type: toxicity, cell-based; details: read-out: Selectivity Index
Outline: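 Selectivity index calculated as the IC50 for cytotoxicity on Vero cells divided by the antiplasmodial IC50 against the 3D7 strain.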

[4] = Cytotoxicity against African green monkey Vero cells; assay type: toxicity, cell-based; details: African green monkey (Chlorocebus sabaeus)
[5] = Selectivity index, ratio of IC50 for cytotoxicity against African green monkey Vero cells to IC50 for antiplasmodial activity against CQ-resistance Plasmodium falciparum W2 infected in A+ human blood assessed as reduction in parasite growth measured after 72 hrs by HRP2 ELISA; assay type: toxicity, cell-based; details: read-out: Selectivity Index
Outline: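 Selectivity index calculated as the IC50 for cytotoxicity on Vero cells divided by the antiplasmodial IC50 against the W2 strain.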

Plasmodium falciparum [6] = experiment: Antiplasmodial activity against CQ-resistance Plasmodium falciparum W2 infected in A+ human blood assessed as reduction in parasite growth measured after 72 hrs by HRP2 ELISA; assay type: functional, organism-based; outline: as §1

Row | Structure (SMILES) | Ratio IC50 [1] | IC50 (Plasmodium falciparum [2]) [µM] | selectivity ratio at 72 h [3] | IC50 [4] [µM] | selectivity ratio at 72 h [5] | IC50 (Plasmodium falciparum [6]) [µM]
1 | Cc1cc(NCCCNc2ccnc3cc(Cl)ccc23)n2ncnc2n1 | 0.79 | 0.62 | 291 | 181 | 369 | 0.49
2 | Cc1cc(NCCCCCCNc2cc(C)nc3ncnn23)n2ncnc2n1 | 0.97 | 11.6 |  |  |  | 11.3
3 | Cc1cc(NCCCCCCNc2ccnc3cc(Cl)ccc23)n2ncnc2n1 | 0.93 | 0.3 | 1040 | 311 | 1110 | 0.28
4 | Cc1cc(NCCCCCCCCNc2cc(C)nc3ncnn23)n2ncnc2n1 | 1.08 | 45.8 |  |  |  | 49.4
5 | Cc1cc(NCCNc2cc(C)nc3ncnn23)n2ncnc2n1 | 1.03 | 52.2 |  |  |  | 53.8
6 | Cc1cc(NCCCCCCCCNc2ccnc3cc(Cl)ccc23)n2ncnc2n1 | 1.18 | 0.17 | 2060 | 351 | 1750 | 0.2
7 | Cc1cc(N2CCN(c3ccnc4cc(Cl)ccc34)CC2)n2ncnc2n1 | 1.02 | 12.6 |  |  |  | 12.9
8 | Cc1cc(NCCNc2ccnc3cc(Cl)ccc23)n2ncnc2n1 | 1.2 | 9 |  |  |  | 10.8
9 | Cc1cc(NCCCCNc2cc(C)nc3ncnn23)n2ncnc2n1 | 0.94 | 12.5 |  |  |  | 11.8
10 | Cc1cc(NCCCCNc2ccnc3cc(Cl)ccc23)n2ncnc2n1 | 1.56 | 0.27 | 927 | 250 | 596 | 0.42
11 | Cc1cc(NCCCNc2cc(C)nc3ncnn23)n2ncnc2n1 | 1.03 | 47.3 |  |  |  | 49.1

Source: ChEMBL document CHEMBL5120935, “Synthesis, Anti-Plasmodial Activities, and Mechanistic Insights of 4-Aminoquinoline-Triazolopyrimidine Hybrids” (ACS Med Chem Lett, 2022)
